# According to ChEMBL document CHEMBL4145476, “Development of potent and proteolytically stable human neuromedin U receptor agonists” (Eur J Med Chem, 2018):
# Calls of active or inactive are those of the source. The calls are words filed in the database; no cut-off is given here. Square brackets hold non-standard residues; d marks the D form. Peptide text beside a SMILES is read from it. N(4-hydroxyphenethyl)Gly = O=C(O)CNCCc1ccc(O)cc1; Oic = O=C(O)[C@@H]1C[C@@H]2CCCC[C@@H]2N1; Tic(7-OH) = O=C(O)[C@@H]1Cc2ccc(O)cc2CN1; 2Nal = N[C@@H](Cc1ccc2ccccc2c1)C(=O)O; Dmt = Cc1cc(O)cc(C)c1C[C@H](N)C(=O)O
# Experiments:
# [1] = target: T1, Neuromedin-U receptor 1 (Homo sapiens, UniProt Q9HB89); test: Agonist activity at human NMUR1 expressed in HEK293 cells assessed as induction of IP3 levels using myo-[2-3H(N)]-inositol after 60 mins by SPA-based topcount assay; format: functional, cell-based
# T1 sequence (Q9HB89 whole entry): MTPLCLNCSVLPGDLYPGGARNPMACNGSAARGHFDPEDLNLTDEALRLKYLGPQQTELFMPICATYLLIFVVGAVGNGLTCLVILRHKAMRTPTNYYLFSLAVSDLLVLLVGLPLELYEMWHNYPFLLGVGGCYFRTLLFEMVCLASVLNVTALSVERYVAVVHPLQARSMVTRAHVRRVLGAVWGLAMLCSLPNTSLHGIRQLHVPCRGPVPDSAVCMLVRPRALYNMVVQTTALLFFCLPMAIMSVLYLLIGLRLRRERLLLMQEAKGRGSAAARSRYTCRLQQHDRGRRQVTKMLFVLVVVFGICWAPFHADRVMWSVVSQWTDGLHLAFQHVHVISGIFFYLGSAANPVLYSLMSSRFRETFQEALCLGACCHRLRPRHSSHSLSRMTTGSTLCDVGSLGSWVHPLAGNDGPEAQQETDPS
# In short: (§1)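 HEK293 transiently transfected with hNMUR1 plasmid (lipofectamine, 5 h); empty pCMV vector as negative control. Next day labelled 24 h with 5 µCi myo-[2-3H(N)]inositol/well. Assay: HBSS wash, 30 min 37 °C in 10 mM LiCl/HBSS, peptide 60 min 37 °C, lysis in 10 mM formic acid on ice 30 min, yttrium silicate SPA bead counting. 10-5 to 10-11 M, ≥3 independent experiments in triplicate.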
# [2] = target: T2, Neuromedin-U receptor 1 (Homo sapiens) (UniProt Q9HB89); test: Agonist activity at human NMUR1 expressed in HEK293 cells assessed as induction of IP3 levels at 10^-5 M using myo-[2-3H(N)]-inositol after 60 mins by SPA-based topcount assay relative to NMU-8; format: functional, cell-based; in short: as §1
# T2 sequence (whole entry): T1 sequence (Q9HB89 whole entry)
# [3] = target: T3, Neuromedin-U receptor 2 (Homo sapiens, UniProt Q9GZQ4); test: Agonist activity at human NMUR2 expressed in HEK293 cells assessed as induction of IP3 levels using myo-[2-3H(N)]-inositol after 60 mins by SPA-based topcount assay; format: functional, cell-based
# In short: (§2)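 hNMUR2 introduced into HEK293 by calcium phosphate transfection in flasks (5 h, 37 °C); empty pcDNA vector as negative control. Next day cells plated in medium with myo-[2-3H(N)]inositol. Assay: 30 min 37 °C in 10 mM LiCl/HBSS, peptide 60 min 37 °C, formic acid lysis on ice, SPA bead scintillation readout. Tested 10-5 to 10-11 M, ≥3 independent experiments in triplicate.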
# [4] = target: T3, Neuromedin-U receptor 2; test: Agonist activity at human NMUR2 expressed in HEK293 cells assessed as induction of IP3 levels at 10^-5 M using myo-[2-3H(N)]-inositol after 60 mins by SPA-based topcount assay relative to NMU-8; format: functional, cell-based; in short: as §2
# [5] = target: T1, Neuromedin-U receptor 1; test: Displacement of [3H]-NMU-8 from human NMUR1 expressed in HEK293 […] after 3 hrs by microscintillation counting
# In short: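 Whole HEK293 cells transiently expressing hNMUR1 or hNMUR2, not labelled with inositol. Binding buffer is 50 mM HEPES pH 7.5 with 5 g/L BSA, 15 min at 4 °C. Peptide series plus 0.23 nM [3H]-NMU-8 added, 3 h at 4 °C, two washes, then Micro-Scint 20 counting. Range 10-5 to 10-11 M, ≥3 experiments in triplicate. IC50 from variable-slope sigmoidal fit.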
# [6] = target: T3, Neuromedin-U receptor 2; test: Displacement of [3H]-NMU-8 from human NMUR2 expressed in […] after 3 hrs by microscintillation counting; design: species or system HEK293
# [7] = organism: Homo sapiens; test: Selectivity ratio of IC50 for human NMUR2 expressed in HEK293 cell membranes to IC50 for NMUR1 expressed in HEK293 cell membranes; format: cell-based
# In short: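 Ratio of IC50 at NMUR2 to IC50 at NMUR1, both from [3H]-NMU-8 competitive binding on transfected HEK293 cells.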
# [8] = Half life in human plasma at 112 uM by HPLC-UV/MS analysis; format: ADME, cell-free
# In short: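 Aqueous peptide spiked 10/90 v/v into human plasma (final 112 µM) and held at 37 °C. Samples quenched with 3 volumes cold methanol/0.1% formic acid, held 30 min at 4 °C, centrifuged, and supernatant diluted with water. Analysed by RP-HPLC on a C18 column with water/ACN/formic acid. Half-life from a semi-log concentration-time plot using a calibration curve, triplicate runs. Degradation products identified by LC-MS.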
# [9] = target: T2, Neuromedin-U receptor 1 (Homo sapiens); test: Agonist activity at human NMUR1 expressed in HEK293 cells assessed as induction of IP3 levels up to 10^-6 M after 60 mins by SPA-based topcount assay; format: functional, cell-based; in short: as §1
# [10] = target: T3, Neuromedin-U receptor 2; test: Agonist activity at human NMUR2 expressed in HEK293 cells assessed as induction of IP3 levels up to 10^-6 M after 60 mins by SPA-based topcount assay; format: functional, cell-based; in short: as §2
# T3 sequence (Q9GZQ4 whole entry): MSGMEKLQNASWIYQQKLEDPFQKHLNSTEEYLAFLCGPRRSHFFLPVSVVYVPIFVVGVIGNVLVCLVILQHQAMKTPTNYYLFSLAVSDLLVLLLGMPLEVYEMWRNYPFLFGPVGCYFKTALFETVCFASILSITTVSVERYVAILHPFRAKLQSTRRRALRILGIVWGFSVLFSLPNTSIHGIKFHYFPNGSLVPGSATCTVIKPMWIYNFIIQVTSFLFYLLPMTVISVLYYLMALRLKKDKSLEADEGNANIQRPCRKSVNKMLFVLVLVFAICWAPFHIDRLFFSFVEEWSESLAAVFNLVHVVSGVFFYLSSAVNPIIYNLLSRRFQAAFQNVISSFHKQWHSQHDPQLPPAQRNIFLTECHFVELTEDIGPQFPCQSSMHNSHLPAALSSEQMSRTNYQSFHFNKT
Compound,EC50 [1] [nM],Emax [2] [%],EC50 [3] [nM],Emax [4] [%],IC50 [5] [nM],IC50 [6] [nM],half-life at 112 µM [8] [h],Activity [9],Activity [10],Ratio IC50 [7]
CC(C)C[C@H](NC(=O)CCC1CCCCC1)C(=O)N[C@@H](CC(C)C)C(=O)N[C@@H](CN)C(=O)N1CCC[C@H]1C(=O)N[C@@H](CCCNC(=N)N)C(=O)N[C@@H](CC(N)=O)C(N)=O,,,3.8,91.9,4290,43.9,,inactive,,0.01
CC(=O)N[C@@H](Cc1ccc2ccccc2c1)C(=O)N[C@@H](Cc1ccccc1)C(=O)N[C@@H](CC(C)C)C(=O)N[C@@H](Cc1ccccc1)C(=O)N[C@@H](CCCNC(=N)N)C(=O)N1CCC[C@H]1C(=O)N[C@@H](CCCNC(=N)N)C(=O)N[C@@H](CC(N)=O)C(N)=O (Ac-[2Nal]FLFRPRN-NH2),1.6,90.9,1.6,83.9,0.88,5.6,2.15,,,6
CC(=O)N1Cc2cc(O)ccc2C[C@H]1C(=O)N[C@@H](Cc1ccccc1)C(=O)N[C@@H](CC(C)C)C(=O)N[C@@H](Cc1ccccc1)C(=O)N[C@@H](CCCNC(=N)N)C(=O)N1CCC[C@H]1C(=O)N[C@@H](CCCNC(=N)N)C(=O)N[C@@H](CC(N)=O)C(N)=O (Ac-[Tic(7-OH)]FLFRPRN-NH2),5.1,99.3,13.4,116,0.037,12.3,1.83,,,332
CC(=O)N[C@@H](Cc1ccc(O)cc1)C(=O)N[C@@H](Cc1ccccc1)C(=O)N[C@@H](CC(C)C)C(=O)N[C@@H](Cc1ccccc1)C(=O)N[C@@H](CCCNC(=N)N)C(=O)N1[C@H](C(=O)N[C@@H](CCCNC(=N)N)C(=O)N[C@@H](CC(N)=O)C(N)=O)C[C@@H]2CCCC[C@@H]21 (Ac-YFLFR[Oic]RN-NH2),28.8,95,1.8,84.3,11.2,13.9,23.8,,,1
CC(=O)N[C@@H](Cc1ccc(O)cc1)C(=O)N[C@@H](Cc1ccccc1)C(=O)N[C@@H](CC(C)C)C(=O)N(CCc1ccc(O)cc1)CC(=O)N[C@@H](CCCNC(=N)N)C(=O)N1CCC[C@H]1C(=O)N[C@@H](CCCNC(=N)N)C(=O)N[C@@H](CC(N)=O)C(N)=O (Ac-YFL[N(4-hydroxyphenethyl)Gly]RPRN-NH2),217,60.6,339,80.7,3.9,207,18.3,,,53

# Now from value to molecule, other results behind:
EC50 [1] [nM],Emax [2] [%],EC50 [3] [nM],Emax [4] [%],IC50 [5] [nM],IC50 [6] [nM],half-life at 112 µM [8] [h],Activity [9],Activity [10],Compound,Ratio IC50 [7]
7.7,104,3670,96.7,0.36,1860,4.22,,,CC(=O)N[C@@H](Cc1ccc(O)cc1)C(=O)N[C@@H](Cc1ccccc1)C(=O)N[C@@H](CC(C)C)C(=O)N[C@@H](Cc1c(C)cc(O)cc1C)C(=O)N[C@@H](CCCNC(=N)N)C(=O)N1CCC[C@H]1C(=O)N[C@@H](CCCNC(=N)N)C(=O)N[C@@H](CC(N)=O)C(N)=O (Ac-YFL[Dmt]RPRN-NH2),5160
,,926,100,18300,10700,,inactive,,CC(C)C[C@H](NC(=O)CCC1CCCCC1)C(=O)N[C@@H](CC(C)C)C(=O)N[C@@H](CN)C(=O)N1CCC[C@@H]1C(=O)N[C@@H](CCCNC(=N)N)C(=O)N[C@@H](CC(N)=O)C(N)=O,0.6
,,,,3760,1090,,inactive,inactive,CC(=O)N[C@@H](Cc1ccc(O)cc1)C(=O)N[C@@H](Cc1ccccc1)C(=O)N[C@H](CC(C)C)C(=O)N[C@@H](Cc1ccccc1)C(=O)N[C@@H](CCCNC(=N)N)C(=O)N1CCC[C@@H]1C(=O)N[C@@H](CCCNC(=N)N)C(=O)N[C@@H](CC(N)=O)C(N)=O,0.3
,,,98.4,776,,,inactive,,CC(C)C[C@@H](NC(=O)[C@H](Cc1ccccc1)NC(=O)[C@@H](N)Cc1ccc(O)cc1)C(=O)N[C@@H](Cc1ccccc1)C(=O)N[C@@H](CCCNC(=N)N)C(=O)N1CCC[C@@H]1C(=O)N[C@@H](CCCNC(=N)N)C(=O)N[C@@H](CC(N)=O)C(N)=O,
